Measurements: ChEMBL document CHEMBL4014329, “Selective Inhibition of Escherichia coli RNA and DNA Topoisomerase I by Hoechst 33258 Derived Mono- and Bisbenzimidazoles” (J Med Chem, 2017)
In brackets after ≈: the same amount, converted by molar mass. Activity calls are given as the source filed them. The rule behind the calls is not given here.

Columns and labels:
[1] = system: Acinetobacter baumannii; assay: Antibacterial activity against Acinetobacter baumannii ATCC 19606 after 24 hrs by microbroth dilution method; type: functional; conditions: ATCC 19606 = CIP 70.34 = JCM 6841, 24 h
Summary of the method: (§1)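 Microbroth dilution per CLSI guidelines. Organisms grown in Mueller−Hinton broth at 37 °C with shaking to log phase, pelleted, resuspended in 0.85% saline to OD625 0.1. Final inoculum 5 × 10^5 CFU/mL; triplicate; 24 h at 37 °C. OD625 read; MIC = lowest concentration completely inhibiting growth versus untreated controls.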

[2] = Inhibition of Escherichia coli DNA topoisomerase 1 using plasmid pBAD-GFPuv as substrate after 15 mins by agarose gel electrophoresis
Summary of the method: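 E. coli topoisomerase I at 6 nM relaxing 150 ng supercoiled pBAD-GFPuv. 15 min at 37 °C, phenol-stopped, 1% agarose gel, ethidium stain. IC50 is the concentration leaving 50% DNA supercoiled; three independent determinations.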

[3] = system: Enterococcus faecium; assay: Antibacterial activity against Enterococcus faecium BM4105RF after 24 hrs by microbroth dilution method; type: functional
Summary of the method: (§2)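 Mueller-Hinton broth cultures grown at 37 °C with shaking to log phase, pelleted, resuspended in 0.85% saline to OD625 0.1. Broth microdilution per CLSI guidelines, final inoculum 5 × 10^5 CFU/mL, in triplicate, 24 h at 37 °C. Growth read as OD625. MIC is the lowest concentration giving complete growth inhibition versus untreated controls.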

[4] = system: Staphylococcus epidermidis; assay: Antibacterial activity against Staphylococcus epidermidis ATCC 12384 after 24 hrs by microbroth dilution method; type: functional; conditions: ATCC 12384, 24 h; summary of the method: as §1
[5] = system: Enterococcus faecalis; assay: Antibacterial activity against Enterococcus faecalis ATCC 29212 after 24 hrs by microbroth dilution method; type: functional; conditions: ATCC 29212, 24 h; summary of the method: as §1
[6] = target: T1, DNA topoisomerase 1 (Homo sapiens, UniProt P11387); assay: Inhibition of human DNA topoisomerase 1 using plasmid pBAD-GFPuv as substrate after 30 mins by agarose gel electrophoresis
T1 sequence (P11387 whole entry): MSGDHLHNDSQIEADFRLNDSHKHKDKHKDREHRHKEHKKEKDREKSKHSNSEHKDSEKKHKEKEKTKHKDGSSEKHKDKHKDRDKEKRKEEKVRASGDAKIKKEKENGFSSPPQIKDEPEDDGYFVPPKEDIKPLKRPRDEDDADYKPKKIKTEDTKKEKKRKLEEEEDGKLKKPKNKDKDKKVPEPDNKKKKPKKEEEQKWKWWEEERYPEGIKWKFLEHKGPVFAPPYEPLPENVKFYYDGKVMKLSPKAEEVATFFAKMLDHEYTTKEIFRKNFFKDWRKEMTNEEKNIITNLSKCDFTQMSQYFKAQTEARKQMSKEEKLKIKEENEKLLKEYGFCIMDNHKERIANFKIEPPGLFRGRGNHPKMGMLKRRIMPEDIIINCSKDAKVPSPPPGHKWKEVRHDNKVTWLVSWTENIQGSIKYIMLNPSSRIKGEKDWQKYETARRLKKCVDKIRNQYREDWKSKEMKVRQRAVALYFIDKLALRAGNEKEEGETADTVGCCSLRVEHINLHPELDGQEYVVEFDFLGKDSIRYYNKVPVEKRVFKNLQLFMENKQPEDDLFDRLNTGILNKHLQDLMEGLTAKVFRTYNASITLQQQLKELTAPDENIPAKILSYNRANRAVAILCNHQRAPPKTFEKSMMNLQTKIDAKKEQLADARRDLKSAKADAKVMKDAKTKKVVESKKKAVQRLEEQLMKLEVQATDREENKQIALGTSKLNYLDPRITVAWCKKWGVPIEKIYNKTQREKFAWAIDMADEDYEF

[7] = system: Enterobacter cloacae; assay: Antibacterial activity against Enterobacter cloacae ATCC 13047 after 24 hrs by microbroth dilution method; type: functional; conditions: ATCC 13047, 24 h; summary of the method: as §1
[8] = system: Staphylococcus aureus; assay: Antibacterial activity against Staphylococcus aureus ATCC 33591 after 24 hrs by microbroth dilution method; type: functional; conditions: ATCC 33591, 24 h; summary of the method: as §1
[9] = system: Escherichia coli; assay: Inhibition of Escherichia coli RNA topoisomerase 1 using circular RNA as substrate up to 50 uM after 1.5 hrs by SDS-PAGE analysis
Summary of the method: (§3)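 10 nM E. coli topoisomerase I premixed with reaction buffer and inhibitor diluted in DMSO, then circular RNA substrate added; 1.5 h incubation. Stopped with proteinase K/SDS/EDTA buffer. Trefoil RNA knot product separated from circular substrate on 15% TBE−urea gels and detected by phosphorimaging. DMSO-only control included.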

[10] = system: Staphylococcus aureus; assay: Antibacterial activity against Staphylococcus aureus ATCC 29213 after 24 hrs by microbroth dilution method; type: functional; conditions: ATCC 29213, 24 h; summary of the method: as §1
[11] = system: Citrobacter freundii; assay: Antibacterial activity against Citrobacter freundii 4747CFAA after 24 hrs by microbroth dilution method; type: functional; summary of the method: as §1
[12] = system: Escherichia coli; assay: Antibacterial activity against Escherichia coli ATCC 25922 after 24 hrs by microbroth dilution method; type: functional; conditions: ATCC 25922, 24 h; summary of the method: as §1
[13] = system: Escherichia coli; assay: Antibacterial activity against Escherichia coli K-12 after 24 hrs by microbroth dilution method; type: functional; conditions: K-12, 24 h; summary of the method: as §1
[14] = Binding affinity to dA60.dT60 B-DNA duplex (unknown origin) assessed as induction of biphasic transition at <5 uM by UV-vis spectrophotometric analysis
[15] = system: Staphylococcus aureus; assay: Antibacterial activity against methicillin-resistant Staphylococcus aureus A960649 after 24 hrs by microbroth dilution method; type: functional; conditions: A960649, 24 h; summary of the method: as §2
[16] = system: Pseudomonas aeruginosa; assay: Antibacterial activity against Pseudomonas aeruginosa ATCC 27853 after 24 hrs by microbroth dilution method; type: functional; conditions: ATCC 27853, 24 h; summary of the method: as §1
[17] = system: Klebsiella pneumoniae; assay: Antibacterial activity against Klebsiella pneumoniae NR15410 after 24 hrs by microbroth dilution method; type: functional; conditions: NR15410, 24 h; summary of the method: as §1
[18] = Binding affinity to dA60.dT60 B-DNA duplex (unknown origin) assessed as change in melting temperature at 10 uM by UV-vis spectrophotometric analysis
Summary of the method: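 UV melting of dA60·dT60 at 1 μM/duplex with compound at 10 μM. Buffer 10 mM sodium cacodylate, 0.1 mM EDTA, 100 mM NaCl, pH 7.0; duplex pre-annealed from 95 °C. Compound stocks in DMSO diluted into buffer. Heating at 0.2 °C/min, monitored at 260 nm, points every 1.0 °C; Tm taken from derivatives.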

[19] = system: Shigella flexneri; assay: Antibacterial activity against Shigella flexneri 2457NR517 after 24 hrs by microbroth dilution method; type: functional; conditions: 2457NR517, 24 h; summary of the method: as §2
[20] = system: Staphylococcus aureus; assay: Antibacterial activity against methicillin-resistant Staphylococcus aureus 33591 after 24 hrs by microbroth dilution method; type: functional; conditions: Staphylococcus aureus, 33591, 24 h; summary of the method: as §2
[21] = system: Escherichia coli; assay: Inhibition of Escherichia coli RNA topoisomerase-1 using circular RNA as substrate 10 uM after 1.5 hrs by SDS-PAGE analysis; summary of the method: as §3
[22] = system: DU-145; assay: Cytotoxicity against human DU145 cells after 48 hrs by SRB assay; type: cell-based; conditions: for Activity: human, du-145, 48 h
Summary of the method: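 Cells cultured per ATCC protocols, seeded and grown 24 h (37 °C, 5% CO2), then treated in triplicate at final 20, 10, 5, 2.5, 1.25, 0.625 and 0.0625 μM for 48 h. Fixed with cold TCA (16% final, 4 °C, 1 h), stained with SRB in 1% acetic acid, dye solubilized in 10 mM Tris base, A560 read. IC50 derived; study in duplicate.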

[23] = system: Escherichia coli; assay: Inhibition of Escherichia coli DNA gyrase using relaxed plasmid pBAD-GFPuv as substrate after 30 mins by agarose gel electrophoresis
[24] = system: Escherichia coli; assay: Inhibition of Escherichia coli RNA topoisomerase 1 using circular RNA as substrate up to 80 uM after 1.5 hrs by SDS-PAGE analysis
Summary of the method: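 E. coli topoisomerase I (10 nM) premixed in reaction buffer with inhibitor diluted in DMSO, then circular RNA substrate added; 1.5 h. DMSO-only control included. Final inhibitor 2.5 to 80 μM. Stopped with proteinase K/SDS/EDTA. Trefoil RNA knot product resolved from substrate on 15% TBE-urea gels and detected by autoradiography.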

| Structure (SMILES) | MIC [1] | IC50 [2] | MIC [3] | MIC [4] | MIC [5] | IC50 [6] | MIC [7] | MIC [8] | inhibition [9] | MIC [10] | MIC [11] | MIC [12] | MIC [13] | Activity [14] | MIC [15] | MIC [16] | MIC [17] | ΔTm [18] | MIC [19] | MIC [20] | also measured |
| --- | --- | --- | --- | --- | --- | --- | --- | --- | --- | --- | --- | --- | --- | --- | --- | --- | --- | --- | --- | --- | --- |
| CN1CCN(c2ccc3nc(-c4ccc(OCc5cn(CCCCN=[N+]=[N-])nn5)cc4)[nH]c3c2)CC1 | > 32 mg/L | 21.5 µM | > 32 mg/L | > 32 mg/L | 16 to 32 mg/L (≈ 32.9 to 65.8 µM) | > 50 µM | > 32 mg/L | 16 mg/L (≈ 32.9 µM) | inactive | 16 to 32 mg/L (≈ 32.9 to 65.8 µM) | > 32 mg/L | 16 mg/L (≈ 32.9 µM) | 16 mg/L (≈ 32.9 µM) | Active | > 32 mg/L | 16 mg/L (≈ 32.9 µM) | > 32 mg/L | 0.5 °C | > 32 mg/L | > 32 mg/L | – |
| C#CCOCCCCCCCCOc1ccc(-c2nc3ccc(-c4nc5ccc(N6CCN(C)CC6)cc5[nH]4)cc3[nH]2)cc1 | > 32 mg/L | 2.8 µM | > 32 mg/L | > 32 mg/L | 16 to 32 mg/L (≈ 27.1 to 54.2 µM) | > 50 µM | > 32 mg/L | 16 to 32 mg/L (≈ 27.1 to 54.2 µM) | – | > 32 mg/L | > 32 mg/L | 16 to 32 mg/L (≈ 27.1 to 54.2 µM) | 2 to 4 mg/L (≈ 3.39 to 6.77 µM) | Active | > 32 mg/L | 16 to 32 mg/L (≈ 27.1 to 54.2 µM) | > 32 mg/L | 13.1 °C | > 38 mg/L | > 32 mg/L | inhibition [21]: Active; Activity [22]: Toxic |
| C#CCCCCCCCCCOc1ccc(-c2nc3ccc(-c4nc5ccc(N6CCN(C)CC6)cc5[nH]4)cc3[nH]2)cc1 | > 32 mg/L | – | > 32 mg/L | > 32 mg/L | – | – | > 32 mg/L | – | – | – | > 32 mg/L | 16 mg/L (≈ 27.8 µM) | – | – | > 32 mg/L | 16 mg/L (≈ 27.8 µM) | > 32 mg/L | – | > 32 mg/L | > 32 mg/L | inhibition [21]: Active; inhibition [23]: inactive; IC50 ([22]; Homo sapiens, DU-145, 48 h): > 10 µM |
| C#CCCCCOc1ccc(-c2nc3ccc(-c4nc5ccc(N6CCN(C)CC6)cc5[nH]4)cc3[nH]2)cc1 | 16 mg/L (≈ 31.7 µM) | – | 1 to 2 mg/L (≈ 1.98 to 3.96 µM) | 1 to 2 mg/L (≈ 1.98 to 3.96 µM) | – | – | > 32 mg/L | – | inactive | – | > 32 mg/L | 8 to 16 mg/L (≈ 15.9 to 31.7 µM) | – | – | 4 mg/L (≈ 7.93 µM) | 16 mg/L (≈ 31.7 µM) | > 32 mg/L | – | 8 mg/L (≈ 15.9 µM) | 4 mg/L (≈ 7.93 µM) | inhibition [23]: inactive; Activity [22]: Toxic |
| CCOc1ccc(-c2nc3cc(-c4nc5cc(N6CCN(C)CC6)ccc5[nH]4)ccc3[nH]2)cc1 | 8 mg/L (≈ 17.7 µM) | – | 0.3 mg/L (≈ 0.663 µM) | 1 mg/L (≈ 2.21 µM) | 16 to 32 mg/L (≈ 35.4 to 70.7 µM) | – | 4 mg/L (≈ 8.84 µM) | 2 to 4 mg/L (≈ 4.42 to 8.84 µM) | – | 2 to 4 mg/L (≈ 4.42 to 8.84 µM) | – | 16 mg/L (≈ 35.4 µM) | 16 mg/L (≈ 35.4 µM) | – | 0.5 mg/L (≈ 1.1 µM) | 16 mg/L (≈ 35.4 µM) | – | – | 1 to 2 mg/L (≈ 2.21 to 4.42 µM) | 1 mg/L (≈ 2.21 µM) | inhibition [24]: inactive |
